Assay results from ChEMBL document CHEMBL1124171, “Ergolines as selective 5-HT1 agonists” (J Med Chem, 1988).

What was measured:
Rattus norvegicus [1] = test: Effect of Metergoline on the elevation of serum corticosterone, after sc administration (1.0 mg/kg) Metergoline pretreament; format: functional, organism-based
How it was run: (§1)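 Male Wistar rats (~150 g) received metergoline (3 mg/kg, ip) or no pretreatment. Drug was given sc in dilute HCl 1 h later, and rats were decapitated 1 h after that. Serum corticosterone was determined spectrofluorometrically. Results are mean ± SE, five rats/group, P < 0.05 versus the corresponding control.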

Rattus norvegicus [2] = test: Decreased accumulation of 5-hydroxytryptophan after decarboxylase inhibition in the hypothalamus of rat at a dose 0.01mg/Kg, sc; format: functional, organism-based
How it was run: (§2)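 Male Wistar rats (~150 g) got drug sc in dilute HCl. NSD 1015 (100 mg/kg, ip) was given 30 min after drug and 30 min before decapitation. Hypothalamic 5-HTP was measured by LC with electrochemical detection. Results are mean ± SE, five rats per treated group and six controls; significance at P < 0.01.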

Rattus norvegicus [3] = test: Effect on serum corticosterone in serum of rats after sc administration (0.3 mg/kg dose) (experiment 1); format: functional, organism-based
How it was run: (§3)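 Male Wistar rats (~150 g) housed at 24 °C with lights 7 a.m.–7 p.m. Compound in dilute HCl given sc 1 h before decapitation. Serum corticosterone measured spectrofluorometrically, μg/100 mL. Five rats per group, mean ± SE. Significance set at P < 0.05 versus the vehicle control.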

Rattus norvegicus [4] = test: Effect on concentration of 5HIAA in rat brain hypothalamus after 0.3 mg/kg sc administration; format: functional, organism-based; set-up: dose 0.3 mg/kg
How it was run: (§4)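 Male Wistar rats (~150 g) were injected sc with drug in dilute HCl and decapitated 1 h later. Hypothalamus and striatum were dissected and frozen on dry ice. […] Results are mean ± SE, five rats/group, P < 0.05.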

[5] = target: Serotonin 2 (5-HT2) receptor (Rattus norvegicus, UniProt P30994+P08909+P14842); test: Binding affinity at 5-hydroxytryptamine 2 receptor from rat frontal cortex homogenates by [3H]-spiperone displacement.; format: tissue-based
Rattus norvegicus [6] = test: Effect on serotonin in rat whole brain, after sc administration (1 mg/kg dose) (experiment 1); format: functional, organism-based
Rattus norvegicus [7] = test: Effect on serotonin in rat whole brain, after sc administration (0.3 mg/kg dose) (experiment 1); format: functional, organism-based
Rattus norvegicus [8] = test: Minimum effective dose required to suppressing (MED) 5HIAA concentration in rat when administered sc; format: functional; conditions: read-out: MED
How it was run: (§5)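 Male Wistar rats (~150 g). Compound in dilute HCl given sc at graded doses 1 h before decapitation. Whole-brain 5-HIAA measured by LC with electrochemical detection; serum corticosterone measured spectrofluorometrically. Minimum effective dose is the lowest dose giving a significant difference from control (P < 0.05).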

Rattus norvegicus [9] = test: Effect on 5-hydroxyindoleacetic acid in rat whole brain, after sc administration (0 mg/kg dose) (experiment 2); format: functional, organism-based
How it was run: (§6)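 Drug was given sc in dilute HCl to male Wistar rats (~150 g), with decapitation 1 h later. Whole brains were frozen on dry ice and held at −15 °C. […] Results are mean ± SE, five rats/group, P < 0.05 versus vehicle control.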

Rattus norvegicus [10] = test: Effect of Metergoline on the elevation of serum corticosterone, after sc administration (1.0 mg/kg) No pretreatment; format: functional, organism-based; how it was run: as §1
Rattus norvegicus [11] = test: Effect on 5-hydroxyindoleacetic acid in rat whole brain, after sc administration (0.1 mg/kg dose) (experiment 1); format: functional, organism-based; how it was run: as §6
Rattus norvegicus [12] = test: Effect on serum corticosterone in serum of rats after sc administration (0 mg/kg dose) (experiment 1); format: functional, organism-based; how it was run: as §3
Rattus norvegicus [13] = test: Effect on concentration of serotonin in rat brain striatum after 0.3 mg/kg sc administration; format: functional, organism-based; set-up: dose 0.3 mg/kg; how it was run: as §4
Rattus norvegicus [14] = test: Effect on 5-hydroxyindoleacetic acid in rat whole brain, after sc administration (0.3 mg/kg dose) (experiment 1); format: functional, organism-based; how it was run: as §6
Rattus norvegicus [15] = test: Decreased accumulation of 5-hydroxytryptophan after decarboxylase inhibition in the hypothalamus of rat at a dose 0.03mg/Kg, sc; format: functional, organism-based; how it was run: as §2
Rattus norvegicus [16] = test: Effect on serotonin in rat whole brain, after sc administration (0.03 mg/kg dose) (experiment 2); format: functional, organism-based
Rattus norvegicus [17] = test: Effect on 3,4-dihydroxyphenylacetic acid concentration in rat striatum, after 0.3 mg/kg sc administration; format: functional; conditions: route subcutaneous
How it was run: (§7)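 Male Wistar rats (~150 g) were given drug or apomorphine HCl sc and decapitated 1 h later. Striatal DOPAC and HVA were quantified by LC with electrochemical detection. Results are mean ± SE, five rats/group, P < 0.05.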

Rattus norvegicus [18] = test: Effect of Metergoline on the elevation of serum corticosterone, after sc administration (0 mg/kg) No pretreatment; format: functional, organism-based; how it was run: as §1
Rattus norvegicus [19] = test: Effect on homovanillic acid concentration in rat striatum, after 0.1 mg/kg sc administration; format: functional; conditions: route subcutaneous; how it was run: as §7
Rattus norvegicus [20] = test: Decreased accumulation of 5-hydroxytryptophan after decarboxylase inhibition in the hypothalamus of rat at a dose 0.3 mg/Kg, sc; format: functional, organism-based; how it was run: as §2
Rattus norvegicus [21] = test: Effect on 5-hydroxyindoleacetic acid in rat whole brain, after sc administration (1 mg/kg dose) (experiment 1); format: functional, organism-based; how it was run: as §6
Rattus norvegicus [22] = test: Effect of Metergoline on the elevation of serum corticosterone, after sc administration (0.03 mg/kg) Metergoline pretreament; format: functional, organism-based; how it was run: as §1
Rattus norvegicus [23] = test: Effect of Metergoline on the elevation of serum corticosterone, after sc administration (0.1 mg/kg) Metergoline pretreament; format: functional, organism-based; how it was run: as §1
[24] = Ratio of affinity towards 5-HT1 to 5-HT2 receptor
How it was run: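 Frontal cortex from male Wistar rats (140–160 g), homogenate pellet in 0.05 M Tris with 10 μM pargyline and 4 mM Ca²⁺, 250–350 μg protein/sample. 5-HT1: 2 nM [³H]-5-HT, nonspecific with 10 μM 5-HT. […] Eleven concentrations, 0.1–10 000 nM, in duplicate. IC50 from curve fitting of specific binding.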

Rattus norvegicus [25] = test: Effect on homovanillic acid concentration in rat striatum, after 0.03 mg/kg sc administration; format: functional; conditions: route subcutaneous; how it was run: as §7
Rattus norvegicus [26] = test: Effect on 5-hydroxyindoleacetic acid in rat whole brain, after sc administration (0 mg/kg dose) (experiment 1); format: functional, organism-based; how it was run: as §6
Rattus norvegicus [27] = test: Effect on 5-hydroxyindoleacetic acid in rat whole brain, after sc administration (0.01 mg/kg dose) (experiment 2); format: functional, organism-based; how it was run: as §6
Rattus norvegicus [28] = test: Decreased accumulation of 5-hydroxytryptophan after decarboxylase inhibition in the hypothalamus of rat at a dose 0mg/Kg, sc; format: functional, organism-based; how it was run: as §2
Rattus norvegicus [29] = test: Effect on concentrations of serotonin in rat brain hypothalamus after 0.3 mg/kg sc administration; format: functional, organism-based; set-up: dose 0.3 mg/kg; how it was run: as §4
Rattus norvegicus [30] = test: Minimum effective dose required to increase (MED) corticosterone in rat serum, sc; format: functional; conditions: read-out: MED; how it was run: as §5
Rattus norvegicus [31] = test: Effect on serotonin in rat whole brain, after sc administration (0 mg/kg dose) (experiment 2); format: functional, organism-based; how it was run: as §6
Rattus norvegicus [32] = organism: Rattus norvegicus; test: Effect of […] on the elevation of serum corticosterone at a dose 100 ug/mL No pretreatment; format: functional, organism-based
How it was run: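 Rats got p-chlorophenylalanine (300 mg/kg, ip) or no pretreatment. 24 h later, drug (0.3 mg/kg, sc, dilute HCl) or p-chloroamphetamine HCl (2.5 mg/kg, ip) was given, and rats were killed 1 h after. Serum corticosterone was measured spectrofluorometrically. Results are mean ± SE, five male Wistar rats/group.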

Rattus norvegicus [33] = test: Decreased accumulation of 5-hydroxytryptophan after decarboxylase inhibition in the hypothalamus of rat at a dose 0.1mg/Kg, sc; format: functional, organism-based; how it was run: as §2
Rattus norvegicus [34] = test: Effect of Metergoline on the elevation of serum corticosterone, after sc administration (0.3 mg/kg) Metergoline pretreament; format: functional, organism-based; how it was run: as §1

Work on `C[C@@H]1C=C2c3cccc4c3[C@@H](CN4)C[C@H]2N(C)C1` yielded a Serum corticosterone (Rattus norvegicus [1]) of 61.2 µg/mL, a Concentration (Rattus norvegicus [2]) of 1.64 nM/g and a Concentration (Rattus norvegicus [3]) of 46.6 nM/g. It also gave a Concentration (Rattus norvegicus [4]) of 2.18 mg/kg, an IC50 [5] of 1665 nM and a Concentration (Rattus norvegicus [6]) of 3.02 nM/g. For the same compound, the Concentration (Rattus norvegicus [7]) was 2.95 nM/g, the minimal effective dose (Rattus norvegicus [8]) was 0.03 mg/kg and the Concentration (Rattus norvegicus [9]) was 2.2 nM/g. For the same compound, the Serum corticosterone (Rattus norvegicus [10]) was 70.8 µg/mL, the Concentration (Rattus norvegicus [11]) was 1.45 nM/g and the Concentration (Rattus norvegicus [12]) was 4.3 nM/g. The Concentration (Rattus norvegicus [13]) was 1.94 mg/kg, the Concentration (Rattus norvegicus [14]) was 1.45 nM/g and the Concentration (Rattus norvegicus [15]) was 1.19 nM/g. The Concentration (Rattus norvegicus [16]) was 2.77 nM/g, the DOPAC concentration (Rattus norvegicus [17]) was 4.62 nM/g and the Serum corticosterone (Rattus norvegicus [18]) was 4.3 µg/mL. For the same compound, the Homovanillic acid concentration (Rattus norvegicus [19]) was 3.65 nM/g, the Concentration (Rattus norvegicus [20]) was 0.71 nM/g and the Concentration (Rattus norvegicus [21]) was 1.47 nM/g. For the same compound, the Serum corticosterone (Rattus norvegicus [22]) was 22.1 µg/mL, the Serum corticosterone (Rattus norvegicus [23]) was 46.8 µg/mL and the Selectivity ratio [24] was 100. It also gave a Homovanillic acid concentration (Rattus norvegicus [25]) of 2.89 nM/g, a Concentration (Rattus norvegicus [26]) of 1.89 nM/g and a Concentration (Rattus norvegicus [27]) of 2.2 nM/g. The Concentration (Rattus norvegicus [28]) was 1.92 nM/g, the Concentration (Rattus norvegicus [29]) was 4.78 mg/kg and the minimal effective dose (Rattus norvegicus [30]) was 0.1 mg/kg. It also gave a Concentration (Rattus norvegicus [31]) of 2.66 nM/g, a Serum corticosterone (Rattus norvegicus [32]) of 47.3 µg/mL and a Concentration (Rattus norvegicus [33]) of 0.73 nM/g. It also gave a Serum corticosterone (Rattus norvegicus [34]) of 50.2 µg/mL.
